How the values were obtained:
α-Mannosidase (α-Man) [1] = target: T1, α-Mannosidase (α-Man) (Canavalia ensiformis, UniProt C0HJB3); experiment: SPR interaction analysis between compounds and immobilised α-Man; format: binding, Canavalia ensiformis (Jack bean); conditions: for Kd: KD (equilibrium dissociation constant), kinetic analysis, SPR, 25 °C, 1:1 Langmuir binding model; for kon: read-out: ka (association rate constant); for koff: read-out: kd (dissociation rate constant)
T1 sequence (C0HJB3 1-562 limits assumed): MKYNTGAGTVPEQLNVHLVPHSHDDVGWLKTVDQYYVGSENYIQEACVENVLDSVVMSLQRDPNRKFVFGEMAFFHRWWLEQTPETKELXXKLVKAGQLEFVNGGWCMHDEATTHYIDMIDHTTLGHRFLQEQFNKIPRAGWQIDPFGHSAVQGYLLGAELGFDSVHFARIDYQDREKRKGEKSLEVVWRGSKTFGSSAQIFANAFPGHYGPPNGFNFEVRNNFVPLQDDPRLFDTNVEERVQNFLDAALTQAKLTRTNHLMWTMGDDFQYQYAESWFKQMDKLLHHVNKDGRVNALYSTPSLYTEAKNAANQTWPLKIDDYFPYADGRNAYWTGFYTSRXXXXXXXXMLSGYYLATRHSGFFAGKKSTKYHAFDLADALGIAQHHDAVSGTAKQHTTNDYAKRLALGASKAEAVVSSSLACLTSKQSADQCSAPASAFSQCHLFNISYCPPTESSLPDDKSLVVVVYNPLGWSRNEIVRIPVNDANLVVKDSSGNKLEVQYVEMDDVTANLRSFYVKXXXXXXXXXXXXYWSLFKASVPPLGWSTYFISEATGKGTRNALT
T1 sequence (C0HJB3 563-981 partner limits assumed): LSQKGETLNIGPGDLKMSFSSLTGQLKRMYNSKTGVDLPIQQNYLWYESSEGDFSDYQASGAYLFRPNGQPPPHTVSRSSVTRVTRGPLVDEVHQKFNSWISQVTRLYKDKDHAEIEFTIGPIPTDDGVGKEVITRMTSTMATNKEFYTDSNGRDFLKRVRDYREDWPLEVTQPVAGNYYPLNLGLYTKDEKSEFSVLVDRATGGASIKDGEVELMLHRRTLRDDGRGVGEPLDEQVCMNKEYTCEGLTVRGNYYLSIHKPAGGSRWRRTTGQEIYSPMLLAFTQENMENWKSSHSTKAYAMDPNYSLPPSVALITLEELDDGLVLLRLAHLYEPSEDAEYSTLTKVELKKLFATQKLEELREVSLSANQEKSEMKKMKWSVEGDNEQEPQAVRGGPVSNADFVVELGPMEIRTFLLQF
How it was run: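 The α-Man chip was referenced against an enzyme-free channel. Each test compound was run at six concentrations in a twofold series, injected in parallel at 25 μL/min and 25 °C, with 12 min association and 20 min dissociation. A 4.0–6.0% DMSO calibration curve was applied. Runs were done in triplicate. ka, kd and KD came from a global 1:1 Langmuir fit; equilibrium constants came from steady-state analysis.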

α-Mannosidase (α-Man) [2] = target: T1, α-Mannosidase (α-Man); experiment: SPR bioactivity assessment: binding ability; parameters: species or system Canavalia ensiformis (Jack bean); conditions: swainsonine standard solution, PBST running buffer
How it was run: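 Jack bean α-Man was amine-coupled onto the GLH chip binding channel after sulfo-NHS/EDC activation. Coupling was at 20 μg/mL in 10 mmol/L sodium acetate, pH 4, at 25 μL/min for 360 s, followed by ethanolamine blocking. A reference channel was activated and blocked without enzyme. A positive-control inhibitor standard was injected, with PBST (10 mmol/L Na3PO4, 150 mmol/L NaCl, 0.005% Tween 20, pH 7.4) as the blank. The response was followed during association.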

[3] = tested on: human hepatoma cancer cell line (HepG2); experiment: cells; format: cell-based; conditions: HepG2, 72 h, read-out: IC50, anti-proliferative activity
[4] = tested on: human breast cancer cell line (MCF7); experiment: cells; format: cell-based; conditions: MCF7, 72 h, read-out: IC50, anti-proliferative activity
[5] = tested on: human lung cancer cell line (HCC827); experiment: cells; format: cell-based; conditions: HCC827, 72 h, read-out: IC50, anti-proliferative activity
[6] = tested on: mouse fibroblast cells (L929); experiment: CCK-8 toxicity on normal cells, L929; format: cell-based; conditions: L929, under the condition of keeping 90% cell viability

| Structure (SMILES) | Kd (α-Mannosidase (α-Man) [1]) | kon (α-Mannosidase (α-Man) [1]) | koff (α-Mannosidase (α-Man) [1]) | response signal during association (α-Mannosidase (α-Man) [2]) | IC50 [3] | IC50 [4] | IC50 [5] | safe dose [6] |
| --- | --- | --- | --- | --- | --- | --- | --- | --- |
| O=Cc1ccc(O)cc1 [Compound 1, p-Hydroxybenzaldehyde] | 1370 µM | 1.54 M⁻¹ s⁻¹ | 0.00211 s⁻¹ |  |  |  |  |  |
| O[C@H]1[C@H]2[C@H](O)CCCN2C[C@H]1O [swainsonine, Swainsonine] |  |  |  | 20 RU |  |  |  |  |
| O=c1c2ccccc2nc2n1CCC2 [Compound 3, Deoxyvasicinone] | 47.3 µM | 73.3 M⁻¹ s⁻¹ | 0.00347 s⁻¹ |  | 5.7 µM | 7.21 µM | 0.75 µM | 20 µmol/L |
| COc1cc(C=O)cc(OC)c1O [Compound 2, 3,5-Dimethoxy-4-hydroxy-benzaldehyde] | 347 µM | 12 M⁻¹ s⁻¹ | 0.00418 s⁻¹ |  |  |  |  |  |
| COc1cc2ncnc(Nc3ccc(F)c(Cl)c3)c2cc1OCCCN1CCOCC1 [Gefitinib, reference compound] |  |  |  |  |  |  |  | 40 µmol/L |
